According to paper PMC9401513 (Clinical Cancer Research, 2021):
Entries after “also recorded” stand apart in the source; their conditions may differ.

Experiments:
[1] = Clinical pharmacokinetics; assay type: in vivo, human; conditions: for systemic exposure (AUCtau, Cmax) versus dose: 0.2 to 3.7 mg/kg every 3 weeks dose levels of PF-06647020; for Cmax: ADC, Cycle 1 single dose, geometric mean (geometric % CV)
[2] = Immunogenicity: anti-drug antibodies and neutralizing antibodies; assay type: in vivo, human
Procedure, shortened: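 Anti-drug antibodies were measured by a validated electrochemiluminescent assay. Samples were taken on days 1 and 15 of cycle 1, day 1 of each later cycle, and at end of treatment. ADA-positive samples were tested for neutralizing antibodies by a validated competitive ligand-binding electrochemiluminescent method.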

CYP3A4 = CYP3A4 (Homo sapiens, UniProt P08684); assay: Drug-drug interaction substudy with multiple-dose fluconazole; assay type: in vivo; conditions: PF-06647020 co-administered with multiple-dose fluconazole, 11 patients
Procedure, shortened: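 Single-dose test ADC was given alone in cycle 1 (reference) and co-administered with multiple-dose fluconazole in cycle 2 (test). Unconjugated payload exposure was measured as dose-normalized AUCinf and Cmax from noncompartmental analysis. Results were expressed as ratios of adjusted geometric means with 90% confidence intervals.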

[3] = tested on: patient-derived xenograft models; conditions: cited from earlier work
[4] = tested on: patients with advanced solid tumors; assay: Dose-limiting toxicity, MTD and RP2D determination; assay type: in vivo, human
Procedure, shortened: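 Dose escalation followed the modified toxicity probability interval method. Target DLT rate was 25%, with an acceptable interval of 20–30%, a beta(0.75, 0.65) prior and a 0.975 exclusion threshold. DLTs were treatment-related events in cycle 1, monitored over 28 days: grade 4 neutropenia >7 days, grade ≥3 nonhematologic nonhepatic toxicity, or >2-week cycle delay. MTD was the highest dose with DLT rate <0.30 in ≥9 evaluable patients. Dosing was IV every 3 weeks (0.2–3.7 mg/kg) or every 2 weeks (2.1, 2.8, 3.2 mg/kg).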

advanced TNBC = assay: Objective tumor response by RECIST v1.1, TNBC; assay type: in vivo, human; conditions: every 3 weeks
Procedure, shortened: (§1)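 Investigators assessed tumor response by RECIST v1.1 every 6 weeks (every-3-weeks cohorts) or every 8 weeks (every-2-weeks cohorts). CR and PR in expansion cohorts were confirmed by repeat assessment at least 4 weeks later, and ORR was calculated. NSCLC patients were preselected for moderate-to-high tumor PTK7 by IHC. Later TNBC patients were preselected for moderately high-to-high PTK7. Ovarian cancer patients were platinum-resistant and not preselected.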

[5] = tested on: platinum-resistant ovarian cancer; assay: Objective tumor response by RECIST v1.1, ovarian cancer; assay type: in vivo, human
Procedure, shortened: as §1

advanced NSCLC = assay: Objective tumor response by RECIST v1.1, NSCLC; assay type: in vivo, human
Procedure, shortened: as §1

[6] = every 2 weeks, N = 19, (95% CI)
[7] = every 3 weeks, N = 44, (95% CI)
[8] = every 2 weeks, N = 6, (95% CI), NR, not reached
[9] = every 3 weeks, N = 25, (95% CI)

Chain of CYP3A4 (P08684 whole entry): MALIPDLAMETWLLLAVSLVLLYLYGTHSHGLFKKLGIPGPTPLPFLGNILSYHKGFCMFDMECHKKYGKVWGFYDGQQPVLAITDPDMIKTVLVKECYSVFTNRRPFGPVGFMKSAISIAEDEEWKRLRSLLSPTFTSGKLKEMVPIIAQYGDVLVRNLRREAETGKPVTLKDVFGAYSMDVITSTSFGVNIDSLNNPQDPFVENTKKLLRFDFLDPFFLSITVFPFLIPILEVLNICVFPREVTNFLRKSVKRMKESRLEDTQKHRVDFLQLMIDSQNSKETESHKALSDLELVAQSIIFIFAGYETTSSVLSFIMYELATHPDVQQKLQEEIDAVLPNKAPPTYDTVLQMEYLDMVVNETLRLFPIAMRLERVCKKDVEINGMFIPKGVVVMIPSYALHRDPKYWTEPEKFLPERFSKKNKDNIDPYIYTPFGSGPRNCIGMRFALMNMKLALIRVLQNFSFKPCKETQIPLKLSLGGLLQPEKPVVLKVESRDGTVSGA

B1: cofetuzumab pelidotin (conjugate, chains of the INN, looked up)
VH: QVQLVQSGPEVKKPGASVKVSCKASGYTFTDYAVHWVRQAPGKRLEWIGVISTYNDYTYNNQDFKGRVTMTRDTSASTAYMELSRLRSEDTAVYYCARGNSYFYALDYWGQGTSVTVSS
VL: EIVLTQSPATLSLSPGERATLSCRASESVDSYGKSFMHWYQQKPGQAPRLLIYRASNLESGIPARFSGSGSGTDFTLTISSLEPEDFAVYYCQQSNEDPWTFGGGTKLEIK
modifications: auristatin-0101 payload, vc linker
[1]; 2.8 mg/kg every 3 weeks
  AUC ratio between ADC and total antibody: approximately 0.9
[1]
  systemic exposure (AUCtau, Cmax) versus dose: generally increased in a dose-related manner
[1]; listed as ADC
  systemic exposure (AUCtau, Cmax) versus dose: generally increased in a dose-proportional manner
[1]; 2.8 mg/kg Q2W IV
  Cmax: 99.7 µg/mL
[1]; 2.8 mg/kg Q3W IV
  Cmax: 79.8 µg/mL
[2]; every 2 weeks cohorts
  patients with ADA at baseline (not boosted by treatment): 4%
[2]; every 2 weeks, 25 evaluable patients
  patients with treatment-induced ADA and NAb: 4%
[2]; every 2 weeks, one patient, day 1 cycle 4, resolved same day
  infusion-related reaction in ADA-positive patient: grade 2 IRR
[2]; every 3 weeks, 108 evaluable patients
  patients positive for treatment-induced ADA: 10.2%
CYP3A4
  impact of fluconazole co-administration on overall exposure: did not have a notable impact
[3]; patient-derived xenograft models
  antitumor activity compared with standard chemotherapy: greater antitumor activity than standard chemotherapy
[3]; preclinical
  antitumor effect in patient-derived xenograft models: sustained tumor regression
[3]; serial transplantation experiments
  effect on tumor-initiating cells (TICs): reduced the frequency of TICs
[4]; 2.8 mg/kg every 2 weeks, n = 10
  DLT observed: grade 3 neutropenic infection in 1 patient
[4]; 3.2 mg/kg every 2 weeks, n = 12
  DLT observed: grade 3 abdominal pain in 2 patients
[4]; 3.7 mg/kg every 3 weeks (highest dose), n = 6, two DLTs
  DLTs reported: grade 3 headache and fatigue; also recorded: grade 3 headache and grade 3 fatigue
[4]; 3.7 mg/kg every 3 weeks, n = 6
  DLT rate: 33%
[4]; every 2 weeks regimen, dose levels 2.1-3.2 mg/kg
  MTD: not reached
[4]; every 3 weeks
  MTD (estimated as protocol specified): 2.8 mg/kg
  RP2D (recommended phase II dose): 2.8 mg/kg
Advanced TNBC; N = 29
  CR: 0 N
  PR: 6 N
Advanced TNBC; N = 29, (95% CI)
  ORR: 21 (8–40) %
  mDOR: 4.3 (1.3–10.2) mo
  mPFS: 1.5 (1.4–4.3) mo
[5]; 2.1 mg/kg every 3 weeks
  CR (number): 1
[5]; 2.8 mg/kg every 2 weeks
  CR (number): 1
  PR (number): 2
[5]; 3.2 mg/kg every 2 weeks
  CR (number): 1
  PR (number): 1
[5]; both regimens, n = 63
  overall objective response rate: 27%
[5]; every 2 weeks
  patients achieving CR: 11%
  patients achieving PR: 16%
[5]; [6]
  ORR: 26 (9–51) %
  mDOR: 6.5 (3.9–8.3) mo
  mPFS: 3.8 (3.1–7.4) mo
[5]; every 3 weeks
  patients achieving CR: 7%
  patients achieving PR: 21%
[5]; [7]
  ORR: 27 (15–43) %
  mDOR: 4.2 (2.8–8.3) mo
  mPFS: 2.9 (2.3–5.5) mo
Advanced NSCLC; 2.8 mg/kg every 3 weeks
  PRs (number): 4
Advanced NSCLC; 3.2 mg/kg every 2 weeks
  PRs (number): 2
Advanced NSCLC; both regimens, n = 31
  overall objective response rate: 19%
Advanced NSCLC; every 2 weeks, N = 6
  CR: 0 N
  PR: 2 N
Advanced NSCLC; every 2 weeks, N = 6, (95% CI)
  ORR: 33 (4–78) %
Advanced NSCLC; [8]
  mDOR: NR (3.7–NR)
  mPFS: 2.7 (1.0–NR) mo
Advanced NSCLC; every 3 weeks, N = 25
  CR: 0 N
  PR: 4 N
Advanced NSCLC; [9]
  ORR: 16 (5–36) %
  mDOR: 5.7 (1.5–9.9) mo
  mPFS: 2.9 (1.4–6.1) mo
